Measurements as given in ChEMBL document CHEMBL1121731, “Synthesis and neuroleptic activity of benzamides. Cis-N-(1-benzyl-2-methylpyrrolidin-3-yl)-5-chloro-2-methoxy-4-(methylamino)benzamide and related compounds” (1981).

Legend:
Assay type in all cases: functional
[1] = system: Rattus norvegicus; assay: Subcutaneous dose to inhibit apomorphine-induced stereotyped behavior in 50% of rats
Outline: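 Test drugs given subcutaneously to rats; 30 min later apomorphine 1.25 mg/kg i.v. Inhibition scored positive unless both gnawing and licking were seen during 20 min after apomorphine. ED50 estimated by Litchfield–Wilcoxon or graphical method, 6–12 rats per dose.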

[2] = species: Rattus norvegicus; assay: Effective dose to induce catalepsy in 50% of the rats (95% confidence limits included in parentheses)
[3] = species: Rattus norvegicus; assay: The inhibitory effect on the continuous avoidance was expressed as the dose to increase the number of electroshocks by 60% of the rats
Outline: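 Modified Sidman continuous avoidance schedule in rats; shock-shock interval 5 s, response-shock interval 25 s; only rats receiving fewer than 19 shocks/h used. Drugs given subcutaneously; effect expressed as dose raising electroshocks by 60 (1 shock/min) between 1 and 2 h post-dose.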

[4] = species: Rattus norvegicus; assay: Effective dose to induce catalepsy in 50% of the rats
[5] = Ratio of ED50 for inhibition of catalepsy induction to stereotypy induction
[6] = Rattus norvegicus, sc, read-out: ED50

`COc1cc(NC(C)=O)c(Cl)cc1C(=O)NC1CCN(Cc2ccccc2)C1` (configuration not stated) gave an ED50 [1, 6] of 1.8 mg/kg.
Compound `COc1cc(N(C)C)c(Cl)cc1C(=O)NC1CCN(Cc2ccccc2)C1` (configuration not stated) has an ED50 [1, 6] of 0.12 mg/kg.
`CNc1cc(OC)c(C(=O)NC2CCN(Cc3ccccc3)C2C)cc1Cl` (cis isomer) [NEMONAPRIDE] gave an ED50 [2] of 0.5 mg/kg, an ED50 [1] of 0.0076 mg/kg and an ED50 [3] of 0.0034 mg/kg.
`CCC1c2ccccc2CN1CNC(=O)c1cc(Cl)c(N)cc1OC` (configuration not stated) gave an ED50 [1, 6] of 1 mg/kg.
`COc1ccc(OC)c(C(=O)NCCN(C)Cc2ccccc2)c1.Cl` showed an ED50 [1, 6] of 3 mg/kg.
Compound `CCN1CCCC1CNC(=O)c1cc(Cl)c(N)cc1OC` (configuration not stated) has an ED50 [1, 6] of over 30 mg/kg.
`COc1cc(N)c(Cl)cc1C(=O)NCCN(Cc1ccccc1)C(C)(C)C` showed an ED50 [1, 6] of over 30 mg/kg.
`CCN(CCNC(=O)c1cc(Cl)c(N)cc1OC)Cc1ccccn1` showed an ED50 [1, 6] of 30 mg/kg.
Compound `O=C(CCCN1CCC(O)(c2ccc(Cl)cc2)CC1)c1ccc(F)cc1` [HALOPERIDOL] has an ED50 [1, 6] of 0.095 mg/kg, an ED50 [3] of 0.021 mg/kg and an ED50 [4] of 1 mg/kg. For the same compound, the Ratio [5] was 11.
In the case of `CNc1cc(OC)c(C(=O)NC2CCN(Cc3ccccc3)C2)cc1Cl` (configuration not stated), the ED50 [1, 6] was 0.016 mg/kg, the ED50 [3] was 0.008 mg/kg and the ED50 [4] was 1.6 mg/kg. For the same compound, the Ratio [5] was 100.
Compound `COc1cc(N(C)C)c(Cl)cc1C(=O)NC1CCN(C2CCCCC2)C1` (configuration not stated) has an ED50 [1, 6] of 1 mg/kg.
For `CNc1cc(OC)c(C(=O)NCC2CCC(C)N2Cc2ccccc2)cc1Cl.Cl` (configuration not stated), the ED50 [1, 6] was 0.35 mg/kg, the ED50 [3] was 0.11 mg/kg and the ED50 [4] was 13.5 mg/kg. For the same compound, the Ratio [5] was 39.
`CCN(CCNC(=O)c1cc(Cl)c(N)cc1OC)Cc1ccco1` showed an ED50 [1, 6] of 3 mg/kg.
`COc1cc(N)c(Cl)cc1C(=O)NCCN(C)CC1CCCCC1` showed an ED50 [1, 6] of 3 mg/kg.
In the case of `CCN(CCNC(=O)c1cc(Cl)c(N)cc1OC)Cc1ccc(Cl)cc1Cl`, the ED50 [1, 6] was 10 mg/kg.
For `CCN(CC)CCNC(=O)c1cc(Cl)c(N)cc1OC` [METOCLOPRAMIDE], the ED50 [1, 6] was 3.1 mg/kg, the ED50 [3] was 2.6 mg/kg and the ED50 [4] was 26 mg/kg. The Ratio [5] was 8.4.
`COc1cc(N)c(Cl)cc1C(=O)NCC1CCC(C)N1Cc1ccccc1` (configuration not stated) gave an ED50 [1, 6] of 0.67 mg/kg.
Compound `CCN(CCNC(=O)c1cc(Cl)c(N)cc1OC)Cc1ccccc1OC` has an ED50 [1, 6] of 10 mg/kg.
`CCCN(CCNC(=O)c1cc(Cl)c(N)cc1OC)Cc1ccc(Cl)cc1` showed an ED50 [1, 6] of 3 mg/kg.
`COc1cc(N(C)C(=O)C(F)(F)F)c(Cl)cc1C(=O)NC1CCN(Cc2ccccc2)C1` (configuration not stated) gave an ED50 [1, 6] of 0.3 mg/kg.
Compound `COc1cc(N)c(Cl)cc1C(=O)NCCN(Cc1ccc(Cl)cc1)C(C)C` has an ED50 [1, 6] of 3 mg/kg.
`COc1cc(NCc2ccccc2)c(Cl)cc1C(=O)NC1CCN(Cc2ccccc2)C1` (configuration not stated) showed an ED50 [1, 6] of over 30 mg/kg.
Compound `COc1cc(C(=O)NCCN(C)Cc2ccccc2)cc(OC)c1OC` has an ED50 [1, 6] of over 30 mg/kg.
For `COc1cc(N)c(Cl)cc1C(=O)NCCN(C)Cc1ccccc1C(F)(F)F`, the ED50 [1, 6] was 30 mg/kg.
`COc1ccc(Cl)cc1C(=O)NCCN(C)Cc1ccccc1.Cl` gave an ED50 [1, 6] of 3 mg/kg.
`CCCCN(CCNC(=O)c1cc(Cl)c(N)cc1OC)Cc1ccc(Cl)cc1` showed an ED50 [1, 6] of 20 mg/kg.
In the case of `CCN(CCNC(=O)c1cc(Cl)c(N)cc1OC)Cc1ccc(F)cc1`, the ED50 [1, 6] was 0.2 mg/kg.
Work on `COc1cc(N)c(Cl)cc1C(=O)NCCN(C)C(C)c1ccccc1` (configuration not stated) yielded an ED50 [1, 6] of 1 mg/kg.
With `COc1cc(N2CCCC2)c(Cl)cc1C(=O)NC1CCN(Cc2ccccc2)C1` (configuration not stated) the ED50 [1, 6] was 0.6 mg/kg.
`COc1cc(N)c(Cl)cc1C(=O)NCCN(C)Cc1ccccc1C` gave an ED50 [1, 6] of 2 mg/kg.
With `CCN1CCC(NC(=O)c2cc(Cl)c(NC)cc2OC)C1` (configuration not stated) the ED50 [1, 6] was 10 mg/kg.
For `CNc1cc(OC)c(C(=O)NCC2CCCN2Cc2ccccc2)cc1Cl.Cl` (configuration not stated), the ED50 [1, 6] was 0.94 mg/kg.
Compound `CCN(CCNC(=O)c1cc(Cl)c(N)cc1OC)Cc1ccccc1` has an ED50 [1, 6] of 0.31 mg/kg.
`COc1ccc(S(C)(=O)=O)cc1C(=O)NCCN(C)Cc1ccccc1` showed an ED50 [1, 6] of 3 mg/kg.
`CCN1C(CNC(=O)c2cc(Cl)c(NC)cc2OC)CCC1c1ccccc1` (configuration not stated) showed an ED50 [1, 6] of over 30 mg/kg.
In the case of `CCN1CCCC1CNC(=O)c1cc(S(=O)(=O)CC)ccc1OC` (configuration not stated) [SULTOPRIDE], the ED50 [1, 6] was 18 mg/kg.
`COc1cc(N)c(Cl)cc1C(=O)NCCN(Cc1ccccc1)Cc1ccccc1` gave an ED50 [1, 6] of over 30 mg/kg.
`CCN(CCNC(=O)c1cc(Cl)c(N)cc1OC)Cc1cccc(OC)c1` gave an ED50 [1, 6] of 1 mg/kg.
Work on `COc1ccc(S(N)(=O)=O)cc1C(=O)NCCN(C)Cc1ccccc1` yielded an ED50 [1, 6] of over 30 mg/kg.
`CCNCCNC(=O)c1cc(Cl)c(N)cc1OC` [MONODEETHYLATED-MCP] showed an ED50 [1, 6] of over 30 mg/kg.
`CCN(CCNC(=O)c1cc(Cl)c(N)cc1OC)Cc1ccc(OC)cc1` gave an ED50 [1, 6] of 0.2 mg/kg.
Work on `CNc1cc(OC)c(C(=O)NC2CCN(Cc3ccccc3)C2C)cc1Cl` (cis isomer) yielded a Ratio [5] of 66.
Compound `COc1cc(N(C)C)c(Cl)cc1C(=O)NCC1CCCN1C1CCCCC1.O=C(O)C(=O)O` (configuration not stated) has an ED50 [1, 6] of over 30 mg/kg.
With `CCN(CCNC(=O)c1cc(Cl)c(N)cc1OC)Cc1cccc(Cl)c1` the ED50 [1, 6] was 0.58 mg/kg.
Compound `CCN(CCNC(=O)c1cc(Cl)c(N)cc1OC)Cc1ccccc1Cl` has an ED50 [1, 6] of 10 mg/kg.
With `COc1cc(N)c(Cl)cc1C(=O)NCC1CCCN1Cc1ccccc1` (configuration not stated) the ED50 [1, 6] was 1.1 mg/kg.
Compound `COc1cc(N)c(Cl)cc1C(=O)NC1CCN(Cc2ccccc2)C1` (configuration not stated) has an ED50 [1, 6] of 0.17 mg/kg.
With `CCN1CCCC1CNC(=O)c1cc(S(N)(=O)=O)ccc1OC` (configuration not stated) [SULPIRIDE] the ED50 [1, 6] was over 100 mg/kg.
Work on `CCN(CCNC(=O)c1cc(Cl)c(N)cc1OC)Cc1ccc(Cl)cc1` yielded an ED50 [1, 6] of 0.24 mg/kg.
Compound `CCNc1cc(OC)c(C(=O)NC2CCN(Cc3ccccc3)C2)cc1Cl` (configuration not stated) has an ED50 [1, 6] of 0.1 mg/kg.
Compound `CN(CCNC(=O)c1ccc(F)cc1)Cc1ccccc1.Cl` has an ED50 [1, 6] of over 30 mg/kg.
`COc1cc(N(C)C)c(Cl)cc1C(=O)NCCN(C)Cc1ccccc1` showed an ED50 [1, 6] of 0.54 mg/kg.
With `CNc1cc(OC)c(C(=O)NC2CCN(Cc3ccccc3)C2C)cc1Cl` (trans isomer) [NEMONAPRIDE] the ED50 [1] was 0.057 mg/kg.
In the case of `COc1cc(N)c(Cl)cc1C(=O)NCCN(C)Cc1ccccc1`, the ED50 [1, 6] was 0.38 mg/kg.
In the case of `CCNS(=O)(=O)c1ccc(OC)c(C(=O)NCCN(C)Cc2ccccc2)c1`, the ED50 [1, 6] was over 30 mg/kg.
Compound `CCCNc1cc(OC)c(C(=O)NC2CCN(Cc3ccccc3)C2)cc1Cl` (configuration not stated) has an ED50 [1, 6] of 17 mg/kg.
Compound `COc1cc(NC=O)c(Cl)cc1C(=O)NC1CCN(Cc2ccccc2)C1` (configuration not stated) has an ED50 [1, 6] of 0.6 mg/kg.
`CNc1cc(OC)c(C(=O)NCCN(C)Cc2ccccc2)cc1Cl.Cl` gave an ED50 [1, 6] of 0.21 mg/kg, an ED50 [3] of 0.041 mg/kg and an ED50 [4] of 16.5 mg/kg. The Ratio [5] was 79.
With `COc1cc(N)c(Cl)cc1C(=O)NC1CCN(C2CCCCC2)C1` (configuration not stated) the ED50 [1, 6] was 1.8 mg/kg.
Compound `COc1cc(N(C)C(C)=O)c(Cl)cc1C(=O)NC1CCN(Cc2ccccc2)C1` (configuration not stated) has an ED50 [1, 6] of over 30 mg/kg.
